In ChEMBL document CHEMBL1158367, “Cationic surfactants from lysine: synthesis, micellization and biological evaluation” (Eur J Med Chem, 2009):
In brackets after ≈: the same amount, converted by molar mass. Activity calls are given as the source filed them. No cut-off for these calls is given here.

Key:
Klebsiella aerogenes [1] = assay: Antimicrobial activity against Enterobacter aerogenes after 24 hrs; format: functional
Method in brief: (§1)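 MIC by agar dilution: compound incorporated in nutrient agar at 0.1–256 µg/mL, with poorly soluble surfactants predissolved in minimal DMF and a DMF-matched solvent control. Plates were seeded with nutrient broth starter culture and incubated at 37 °C. Growth was scored visually after 24 h; test medium pH 6.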

Serratia marcescens [2] = assay: Antimicrobial activity against Serratia marcescens after 24 hrs; format: functional; method in brief: as §1
[3] = test system: Bordetella bronchiseptica; assay: Antimicrobial activity against Bordetella bronchiseptica after 24 hrs; format: functional; method in brief: as §1
Pseudomonas aeruginosa [4] = assay: Antimicrobial activity against Pseudomonas aeruginosa after 24 hrs; format: functional; method in brief: as §1
[5] = test system: Salmonella enterica subsp. enterica; assay: Antimicrobial activity against Salmonella Typhimurium after 24 hrs; format: functional, Salmonella enterica subsp. enterica serovar Typhimurium; method in brief: as §1
Escherichia coli [6] = assay: Antimicrobial activity against Escherichia coli after 24 hrs; format: functional; method in brief: as §1
Klebsiella pneumoniae [7] = assay: Antimicrobial activity against Klebsiella pneumoniae after 24 hrs; format: functional; method in brief: as §1
[8] = test system: Staphylococcus epidermidis; assay: Antimicrobial activity against Staphylococcus epidermidis after 24 hrs; format: functional; method in brief: as §1
Bacillus subtilis = assay: Antimicrobial activity against Bacillus subtilis after 24 hrs; format: functional; method in brief: as §1
Staphylococcus aureus = assay: Antimicrobial activity against Staphylococcus aureus after 24 hrs; format: functional; method in brief: as §1
Micrococcus luteus = assay: Antimicrobial activity against Micrococcus luteus after 24 hrs; format: functional; method in brief: as §1
[9] = Toxicity in human erythrocytes assessed as hemolytic activity; format: cell-based, Erythrocyte
Method in brief: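 Erythrocytes washed three times in isotonic phosphate saline with 10 mmol/L glucose, pH 7.4, then exposed to surfactant for 10 min at room temperature with shaking and centrifuged. Supernatant A540 compared with water-lysed total-haemolysis controls. HC50 read from percent haemolysis versus concentration plots.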

Mycolicibacterium phlei = assay: Antimicrobial activity against Mycobacterium phlei after 24 hrs; format: functional; method in brief: as §1
Enterococcus hirae = assay: Antimicrobial activity against Enterococcus hirae after 24 hrs; format: functional; method in brief: as §1
Bacillus cereus = assay: Antimicrobial activity against Bacillus cereus var. mycoides after 24 hrs; format: functional
Method in brief: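 Agar dilution MIC: compounds incorporated into nutrient agar over 0.1–256 µg/mL; poorly soluble ones first dissolved in minimal DMF, then diluted into medium, with a DMF-supplemented solvent control. Inoculated from a nutrient broth starter culture to a final ca. 5 × […] CFU/mL. Incubated 24 h at 37 °C; growth scored visually against a compound-free control.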

[10] = Toxicity against Daphnia magna after 24 hrs by immobility assay
Method in brief: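 Daphnia magna acute test using laboratory-bred animals no older than 24 h. Medium pH 8.0, hardness 250 mg/L as CaCO3 (Ca/Mg 4/1), dark, 20 °C. Four groups of five per concentration, ten concentrations in geometric series. Immobility at 24 h plotted on log-probability paper; IC50 with 95% confidence ranges.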

[11] = Dissociation constant, pKa of the compound; format: physicochemical
Method in brief: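 Apparent pKa calculated from pH measurements of surfactant solutions at concentrations that show antimicrobial activity.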

[12] = Critical micelle concentration by PGSE-NMR method; format: physicochemical
Method in brief: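 Surfactant intradiffusion measured by PGSE-NMR, varying gradient strength, from alkyl-chain CH2 signal intensities, at 25 °C (50 °C for the palmitoyl analogue). CMC taken from fitting the two-site exchange model D_obs = p_mic·D_mic + (1−p_mic)·D_free to the descending part of D versus concentration.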

Candida albicans [13] = assay: Antimicrobial activity against Candida albicans at […] after 24 hrs; format: functional, organism-based
Klebsiella pneumoniae [14] = assay: Antimicrobial activity against Klebsiella pneumoniae at […] after 24 hrs; format: functional, organism-based
[15] = test system: Salmonella enterica subsp. enterica; assay: Antimicrobial activity against Salmonella Typhimurium at […] after 24 hrs; format: functional, organism-based; conditions: Salmonella enterica subsp. enterica serovar Typhimurium
Pseudomonas aeruginosa [16] = assay: Antimicrobial activity against Pseudomonas aeruginosa at […] after 24 hrs; format: functional, organism-based
[17] = test system: Bordetella bronchiseptica; assay: Antimicrobial activity against Bordetella bronchiseptica at […] after 24 hrs; format: functional, organism-based
Serratia marcescens [18] = assay: Antimicrobial activity against Serratia marcescens at […] after 24 hrs; format: functional, organism-based
Klebsiella aerogenes [19] = assay: Antimicrobial activity against Enterobacter aerogenes at […] after 24 hrs; format: functional, organism-based
Candida albicans [20] = assay: Antimicrobial activity against Candida albicans after 24 hrs; format: functional; method in brief: as §1
Escherichia coli [21] = assay: Antimicrobial activity against Escherichia coli at […] after 24 hrs; format: functional, organism-based

Molecule | MIC (Klebsiella aerogenes [1]) [µM] | MIC (Serratia marcescens [2]) [µM] | MIC [3] [µM] | MIC (Escherichia coli [6]) [µM] | MIC (Klebsiella pneumoniae [7]) [µM] | MIC [8] [µM] | MIC (Bacillus subtilis) [µM] | MIC (Staphylococcus aureus) [µM] | MIC (Micrococcus luteus) [µM] | IC50 [9] [µM] | MIC (Mycolicibacterium phlei) [µM] | MIC (Enterococcus hirae) [µM] | MIC (Bacillus cereus) [µM] | IC50 [10] [µM] | CMC [12] [mM] | Activity [15] | Activity (Pseudomonas aeruginosa [16]) | Activity [17] | Activity (Serratia marcescens [18]) | Activity (Klebsiella aerogenes [19]) | other results
CCCCCCCCCCCC(=O)N[C@@H](CCCCN)C(=O)OC | 157 (≈ 53.8 µg/mL) | 338 (≈ 116 µg/mL) | 42 (≈ 14.4 µg/mL) | 42 (≈ 14.4 µg/mL) | 85 (≈ 29.1 µg/mL) | 42 (≈ 14.4 µg/mL) | 42 (≈ 14.4 µg/mL) | 85 (≈ 29.1 µg/mL) | 11 (≈ 3.77 µg/mL) | 199 |  |  |  |  |  |  |  |  |  |  | MIC (Pseudomonas aeruginosa [4]): 169 µM (≈ 57.9 µg/mL); MIC [5]: 85 µM (≈ 29.1 µg/mL)
CCCCCCCCCCCCCC(=O)NCCCC[C@H](N)C(=O)OC.Cl |  |  |  | 157 |  | 157 | 157 | 157 | 157 | 1230 | 78 | 157 | 157 | 7.3 | 1.6 | inactive | inactive | inactive | inactive | inactive | pKa [11]: 7.8; Activity (Candida albicans [13]): inactive; Activity (Klebsiella pneumoniae [14]): inactive
CCCCCCCCCCCC(=O)N[C@@H](CCCNC(=N)N)C(=O)OC | 157 (≈ 58.2 µg/mL) | 315 (≈ 117 µg/mL) | 157 (≈ 58.2 µg/mL) | 157 (≈ 58.2 µg/mL) | 79 (≈ 29.3 µg/mL) | 20 (≈ 7.41 µg/mL) | 157 (≈ 58.2 µg/mL) | 39 (≈ 14.5 µg/mL) | 39 (≈ 14.5 µg/mL) | 150 | 39 (≈ 14.5 µg/mL) | 39 (≈ 14.5 µg/mL) | 39 (≈ 14.5 µg/mL) | 36 |  |  |  |  |  |  | MIC (Pseudomonas aeruginosa [4]): 157 µM (≈ 58.2 µg/mL); MIC [5]: 157 µM (≈ 58.2 µg/mL); MIC (Candida albicans [20]): 157 µM (≈ 58.2 µg/mL)
CCCCCCCCCCCCCCCC(=O)NCCCC[C@H](N)C(=O)OC.Cl |  |  |  |  |  | 148 | 148 | 148 | 74 | 1450 | 148 | 74 | 148 |  | 0.6 | inactive | inactive | inactive | inactive | inactive | Activity (Candida albicans [13]): inactive; Activity (Klebsiella pneumoniae [14]): inactive; Activity (Escherichia coli [21]): inactive
hexadecyl trimethyl ammonium bromide |  |  | 20 | 44 | 44 | 10 | 44 |  | 44 |  |  |  |  |  |  |  |  |  |  |  | 
CCCCCCCCCCCC(=O)NCCCC[C@H](N)C(=O)OC.Cl |  |  |  | 169 | 338 | 169 | 338 | 338 | 338 | 391 | 169 | 338 | 169 | 32 | 5.5 | inactive | inactive | inactive | inactive | inactive | MIC (Candida albicans [20]): 169 µM; pKa [11]: 8.2
